HTRA1 inh: HTRA1 serine protease inhibitors, primary screen, biochemical, fluorescence polarization, HTS | Q92743 | recombinant HTRA1, FP-rhodamine activity-based probe | inhibition, % at 5.96 µM | hit rate 0.5% among 340,000 | AID 504803, 2011; in the data active means inhibition above about 36%;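 further: 0% = enzyme with DMSO and 100% = wells lacking enzyme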
Target sequence (Q92743 whole entry, looked up): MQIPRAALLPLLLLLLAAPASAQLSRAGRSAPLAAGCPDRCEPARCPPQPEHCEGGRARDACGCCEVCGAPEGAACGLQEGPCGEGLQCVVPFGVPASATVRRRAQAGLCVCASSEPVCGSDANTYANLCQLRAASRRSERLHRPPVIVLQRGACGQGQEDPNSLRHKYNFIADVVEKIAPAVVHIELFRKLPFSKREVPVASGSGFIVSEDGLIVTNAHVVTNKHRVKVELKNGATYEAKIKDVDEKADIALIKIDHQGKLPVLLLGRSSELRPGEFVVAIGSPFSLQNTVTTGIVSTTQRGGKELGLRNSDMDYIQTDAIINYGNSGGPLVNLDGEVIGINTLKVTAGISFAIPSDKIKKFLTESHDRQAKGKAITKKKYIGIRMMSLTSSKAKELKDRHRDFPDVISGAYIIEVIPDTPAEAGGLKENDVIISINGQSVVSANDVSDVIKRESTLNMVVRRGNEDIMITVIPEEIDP
SIAE primary: human SIAE inhibitors, primary screen, biochemical, fluorescence polarization, FP-Rh probe, 1536-well HTS | Sialate O-acetylesterase (Homo sapiens), Q9HAT2 | SIAE FP-Rh probe binding | inhibition, % at 9.66 µM | hit rate 0.69% among 370,000;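 active means inhibition above a cutoff: mean of compounds within the control limits plus 3 SD of those, cut at about 17% in these data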;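 further: 0% = plate median of compound wells and 100% = probe without SIAE protein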
TCR CD3 inh: inhibitors of human TCR-CD3 interaction, primary screen, biochemical, fluorescence, TAMRA-labeled TCR probe. T-cell receptor (TCR). AID 651800, 2012. hit rate 0.37% among 360,000. inhibition, % at 9.4 µM; in the data active means inhibition above about 19%;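 further: recombinant mutant TCR 2C K166C tagged with TAMRA read by polarization; 0% = receptor in buffer alone and 100% = receptor with positive control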
ABHD4 inh: ABHD4 inhibitors, primary screen, biochemical, fluorescence polarization, mouse; purified mABHD4, FP-Rh probe fluorescence polarization; inhibition, % at 8.92 µM; (Lyso)-N-acylphosphatidylethanolamine lipase (Mus musculus), Q8VD66; hit rate 0.54% among 370,000;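 active means inhibition exceeding the mean over every tested compound plus 3 SD, cut at about 30% in these data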;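 further: 0% = plate median of compound wells and 100% = S159A mutant with DMSO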
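Assay system: Wild-type mouse ABHD4 protein | Medium: HEPES pH 7.0 buffer, 150 mM NaCl, 0.01% Pluronic F-127 | Incubation: Enzyme–compound pre-incubation 45 min, then probe 60 min, both 25 °C | Technique: Fluorescence polarization with parallel and perpendicular emission, 525/598 nm | Evaluation: % inhibition of FP-Rh probe binding versus controls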
pPAFAH FP inh: pPAFAH enzyme inhibitors, primary screen, biochemical, fluorescence polarization, human; Platelet-activating factor acetylhydrolase (Homo sapiens), Q13093; recombinant pPAFAH, FP-rhodamine probe fluorescence polarization; inhibition, % at 3.39 µM; hit rate 1.5% among 330,000; AID 463082, 2010;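 active means inhibition above the mean inhibition across the screen plus 3 SD, cut at about 25% in these data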;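 further: inhibitors block binding of the rhodamine activity-based probe so polarization drops; 0% = enzyme with DMSO and 100% = wells lacking pPAFAH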
ABHD4 confirm: ABHD4 inhibitors, retest, confirmation, biochemical, fluorescence polarization, mouse | shares compounds with ABHD4 inh | hit rate 55% among 1,800 | inhibition, % at 8.92 µM | purified mABHD4, FP-Rh probe fluorescence polarization;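 active means mean inhibition across replicates above the hit cutoff set in the primary screen, cut at about 30% in these data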;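 further: 0% = wild-type ABHD4 with DMSO and 100% = catalytically dead S159A mutant with DMSO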
The depositor's hits bear a star; / = not tested or not shown; ! = repeats disagree. An excerpt weighted towards active compounds, which were near 2.3% of everything screened.

SMILES	HTRA1 inh	SIAE primary	TCR CD3 inh	ABHD4 inh	pPAFAH FP inh	ABHD4 confirm
Cn1c(=O)c2c(SCC(=O)Nc3ccccc3F)nc(C3CC3)nc2n(C)c1=O	7	1	2	-9	0	/
COc1ccc(/C=N/NC(=O)c2nn(-c3ccccc3)c(=O)c3c(N)scc23)cc1	21	11	7	46*	21	27
CN(C(=S)Nc1cccnc1)c1ccc(O)cc1	22	12	15	47*	29*	7
CCN(CC)S(=O)(=O)c1ccc(N2CCOCC2)c(NC(=O)c2c3c(nc4ccccc24)CCC3)c1	10	1	3	34*	26*	30*
Cc1ccc(S(=O)(=O)N/N=C/c2ccc(O)c(O)c2)cc1[N+](=O)[O-]	21	9	7	40*	4	14
C[C@H]1CN([C@@H](C)CO)S(=O)(=O)c2ccc(Br)cc2O[C@H]1CN(C)Cc1ccccc1	-12	0	2	75*	/	-9
CCCCNc1c(-c2cccc(-c3cc(C(C)=O)cs3)c2)nc2cc(C)ccn12	5	6	2	42*	33*	46*
CC(=O)c1ccc(S(=O)(=O)NCCc2cn3ccc(C)cc3n2)cc1	1	-1	-1	-1	8	/
CC(=O)Nc1ccc(NS(=O)(=O)c2ccc(-c3cnc(C4CC4)o3)cc2)cc1	0	3	4	-7	3	/
COc1ccc(C2CC(c3ccccc3)=NN2c2ccc(S(N)(=O)=O)cc2)cc1OC (stereo not drawn)	-11	1	0	-16	5	/
CCOC(=O)c1c(C)[nH]c2cc(Br)c(O)cc12	0	6	3	39*	10	60*
O=C1NN(c2cccc(Br)c2)C(=O)/C1=C\c1ccccc1	-4	7	0	37*	20	4
C[C@H]1[C@@H](c2ccccc2)OC(O)([C@H](Cc2ccccc2)NC(=O)OC(C)(C)C)CN1C (stereo partly drawn)	/	-1	/	8	/	/
CC(C)C1=Nc2cccc3cccc(c23)N1	26	11	12	16	9	/
COc1ccc(C(=O)N/N=C(\C)c2ccc3c(c2)C2C=CCC2C(c2ccccc2)N3)cc1 (stereo not drawn)	15	/	/	/	10	/
O=S1(=O)c2ccccc2N=NN1Cc1ccc(Cl)cc1	11	13	-1	46*	23	54*
CC1(C)Oc2cc(N)c([N+](=O)[O-])cc2O1	7	6	3	41*	19	-11
CC(C)C(=O)N(c1cc2sc(=O)oc2c2ccccc12)S(=O)(=O)c1cccs1	17	11	-5	42*	13	20
CCc1ccc(OCC(=O)Nc2ccc(N3CCN(C(=O)c4ccccc4)CC3)cc2)cc1	-6	4	-6	58*	11	7
CN1CCCN(C(=O)CSc2nnc(-c3cccnc3)n2C2CCCCC2)CC1	/	3	/	8	/	/
S=c1[nH]nc(-c2n[nH]c3c2CCC3)n1N=Cc1ccc(OCc2ccccc2)cc1	/	3	/	2	/	/
COc1ccccc1N(C)c1cc2c(c3c1ccn3C)C1CCC2C1 (stereo not drawn)	/	8	2	33*	/	12
Cc1ccc(NS(=O)(=O)c2ccc(N3C(=O)CCC3=O)cc2)cc1	-3	-4	-2	-4	23	/
Cc1cccc(N2C(=O)SC(N(C)c3ccccc3)C2=O)c1 (stereo not drawn)	-12	-1	-5	64*	-9	-9
O=C(/C=C/c1ccc(Cl)cc1Cl)c1ccc[nH]1	-19	-4	4	-18	5	/
SMILES	HTRA1 inh	SIAE primary	TCR CD3 inh	ABHD4 inh	pPAFAH FP inh	ABHD4 confirm
CN(C)S(=O)(=O)c1cccc(C(=O)NCC2(N3CCOCC3)CCCCC2)c1	-3	-5	1	3	4	/
CC(C)c1cc(C(C)C)c(S(=O)(=O)N2CCCC(C(=O)N3CCN(Cc4ccccc4)CC3)C2)c(C(C)C)c1 (stereo not drawn)	/	3	/	3	/	/
CN(Cc1ccccc1F)C(=O)C1CCCN(c2ncccn2)C1 (stereo not drawn)	/	-7	/	5	/	/
COc1cc(/C=N/N=C2/NC(=O)C(Cc3ccc(F)cc3)S2)ccc1O (stereo not drawn)	9	12	4	-9	11	/
Oc1ccc(NC(=S)N=Nc2c(O)[nH]c3ccc(Br)cc23)cc1	9	8	-2	30*	/	33*
O=C(CCc1ccc(O)c(O)c1)N/N=C/c1cc2c(cc1[N+](=O)[O-])OCO2	34	12	17	31*	/	38*
Cc1nnc(NS(=O)(=O)c2ccc(N=Nc3ccc(N)nc3N)cc2)s1	8	-2	2	58*	/	34*
O=C1NC(=Nc2ccc(O)cc2)S/C1=C/c1ccco1	3	4	-11	3	6	/
CCOc1ccc(C2CC=C(C(=O)O)CN2S(=O)(=O)c2ccc(C)cc2)cc1 (stereo not drawn)	/	-5	/	4	/	/
CCOCCCNC(=O)CSCc1nc(-c2ccc(SC)cc2)oc1C	-5	3	-2	-9	5	/
Cc1[nH]n(C(N)=S)c(=O)c1N=Nc1ccccc1C(F)(F)F	5	14	-6	12	13	/
CCCCC(=O)Nc1nc(C)c(-c2csc(Nc3ccccc3OC)n2)s1	0	-8	-15	-11	17	/
CC(=O)c1ccc(NC(=O)c2cccc(N3C(=O)c4ccccc4C3=O)c2)cc1	-3	/	/	/	5	/
O=C(CSc1ccc(-c2cccnc2)nn1)N1CCCC1	2	-6	-5	0	1	/
COC(=O)[C@H]1C[C@@]2(CC=C(C)C)c3ccccc3N(C(=O)OC(C)(C)C)[C@H]2N1C(=O)OC(C)(C)C	/	6	/	-9	/	/
O=C1NN(c2ccccc2)C(=O)/C1=C\c1ccc(-c2cc([N+](=O)[O-])ccc2O)o1	15	2	0	34*	/	44*
COC(=O)[C@]12C[C@H](CC(=O)NCc3cccc4ccccc34)C(=O)N(Cc3ccc(Cl)cc3Cl)C1=C[C@H](C(C)(C)C)O[C@@H]2C	/	2	/	-11	/	/
Cc1ccc(-c2cc(NC(=O)Cc3c(C)[nH]c4ccccc34)ccc2Nc2cccnc2)cc1	/	8	-2	32*	/	37*
O=C(CCc1nnc(-c2ccc(-c3ccccc3)cc2)o1)NCCc1ccccn1	4	-1	4	7	4	/
Oc1ccc(Cl)cc1C=Nc1ccccc1Br	5	-7	10	4	0	/
CCOC(=O)C1=C(C)N=C2c3ccccc3C(=O)C2C1c1ccccc1 (stereo not drawn)	-1	2	-3	34*	6	37*
Cc1cccc(Cc2c(C)nc3c(C(=O)N4CCN(Cc5ccc6c(c5)OCO6)CC4)cnn3c2C)c1	-7	-2	4	36*	-2	38*
COC(=O)C(=O)C1CCc2c(Cl)cc(OC)c(OC)c2C1=O (stereo not drawn)	12	14	-5	52*	/	12
c1ccc(-c2nc(-c3ccccn3)nc(-c3ccccn3)n2)nc1	2	-1	1	35*	0	47*

Screens deposited in PubChem by The Scripps Research Institute Molecular Screening Center.
